# Several values for one entry are separate records, joined by “and”; a condition that tells them apart may be missing. Equal values may be shown once.
# Assays:
# [1] = biological target: T1, Adenosine receptor A2b (Homo sapiens) (UniProt P29275); assay: Inhibition of NECA-stimulated cAMP accumulation in CHO cells expressing human adenosine A2B receptor at 1 uM; type: functional, cell-based
# T1 sequence (whole entry): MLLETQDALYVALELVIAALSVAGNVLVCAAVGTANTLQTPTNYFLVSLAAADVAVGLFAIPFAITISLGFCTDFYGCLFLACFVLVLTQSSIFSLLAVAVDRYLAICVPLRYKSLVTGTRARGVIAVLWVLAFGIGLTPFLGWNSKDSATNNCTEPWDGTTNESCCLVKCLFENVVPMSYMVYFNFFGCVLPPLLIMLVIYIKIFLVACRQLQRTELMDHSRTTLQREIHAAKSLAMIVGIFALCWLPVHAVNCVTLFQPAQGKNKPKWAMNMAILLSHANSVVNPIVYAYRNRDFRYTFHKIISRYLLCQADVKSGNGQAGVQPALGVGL
# [2] = biological target: Adenosine receptor A2a (Homo sapiens, UniProt P29274); assay: Displacement of [3H]ZM-241385 from human adenosine A2A receptor expressed in HEK293 cells; type: cell-based
# How it was run: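 Human A2A receptor membranes in 50 mM Tris HCl, 10 mM MgCl2, pH 7.4, competed against [3H]-ZM241385 at 6-8 test concentrations for 60 min at 25 °C. NECA defined nonspecific binding. Bound label was collected on glass-fiber filters by filtration and counted. Means ± SEM.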
# [3] = biological target: T2, Adenosine receptor A1 (Homo sapiens, UniProt P30542); assay: Displacement of [3H]DPCPX from human adenosine A1 receptor expressed in CHO cells; type: cell-based
# T2 sequence (P30542 whole entry): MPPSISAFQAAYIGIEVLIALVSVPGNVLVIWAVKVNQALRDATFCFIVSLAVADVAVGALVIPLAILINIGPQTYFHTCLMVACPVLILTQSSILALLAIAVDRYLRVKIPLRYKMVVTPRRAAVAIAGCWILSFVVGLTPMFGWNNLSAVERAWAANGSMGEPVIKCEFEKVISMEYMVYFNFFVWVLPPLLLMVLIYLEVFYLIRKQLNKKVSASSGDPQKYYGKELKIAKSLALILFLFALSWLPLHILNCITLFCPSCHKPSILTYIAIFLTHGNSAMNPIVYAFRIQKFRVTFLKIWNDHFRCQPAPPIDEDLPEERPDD
# How it was run: (§1)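 CHO membranes bearing recombinant human A1 receptor, in 50 mM Tris HCl pH 7.4, incubated 120 min at 25 °C with 1 nM [3H]DPCPX and 6-8 test concentrations. CHA defined nonspecific binding. Bound and free label were separated on GF/B glass-fiber filters and counted. […] Means ± SEM.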
# [4] = biological target: T3, Adenosine receptor A2b (Homo sapiens, UniProt P29275); assay: Inhibition of NECA-stimulated cAMP accumulation in CHO cells expressing human adenosine A2B receptor; type: functional, cell-based
# T3 sequence (P29275 whole entry): T1 sequence (whole entry)
# How it was run: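 Trypsinized A2B-transfected CHO cells (1 × 10⁶ per assay) were preincubated 10 min at 37 °C in pH 7.4 salt buffer with 2 IU/mL adenosine deaminase and Ro 20-1724, then stimulated with 100 nM NECA plus antagonist. Stopped with cold 6% TCA, ether-extracted, and cAMP measured by [3H]cAMP competition with adrenal binding protein. IC50 derived.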
# [5] = biological target: Adenosine receptors; A1 & A3 (Homo sapiens) (UniProt P30542+P0DMS8); assay: Selectivity for human adenosine A3 over human adenosine A1 receptor; type: protein assay
# [6] = biological target: Adenosine receptors; A2a & A3 (Homo sapiens) (UniProt P0DMS8+P29274); assay: Selectivity for human adenosine A3 over human adenosine A2A receptor; type: protein assay
# [7] = biological target: T4, Adenosine receptor A3 (Homo sapiens, UniProt P0DMS8); assay: Displacement of [3H]MRE3008-F20 from human adenosine A3 receptor expressed in HEK293 cells; type: cell-based
# T4 sequence (P0DMS8 whole entry): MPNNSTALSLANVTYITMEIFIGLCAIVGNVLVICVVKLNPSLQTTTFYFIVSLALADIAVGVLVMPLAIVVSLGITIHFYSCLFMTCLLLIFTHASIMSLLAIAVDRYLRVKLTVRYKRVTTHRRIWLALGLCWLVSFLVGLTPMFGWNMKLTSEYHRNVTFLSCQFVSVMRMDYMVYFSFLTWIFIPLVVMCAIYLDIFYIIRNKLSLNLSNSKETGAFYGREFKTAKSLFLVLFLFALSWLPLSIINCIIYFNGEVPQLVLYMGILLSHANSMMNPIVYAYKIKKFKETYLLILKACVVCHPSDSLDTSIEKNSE
# How it was run: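 Assays ran in duplicate with 1 nM [3H]MRE3008-F20 on human A3 receptor membranes in 50 mM Tris HCl, 10 mM MgCl2, pH 7.4, at 6-8 ligand concentrations, for 120 min at 4 °C. Bound label was separated by GF/B filtration and counted. Means ± SEM.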
# [8] = biological target: T5, Adenosine receptor A1 (Homo sapiens) (UniProt P30542); assay: Inhibition of [3H]DPCPX binding to human adenosine A1 receptor expressed in CHO cells at 1 uM; type: cell-based; how it was run: as §1
# T5 sequence (whole entry): T2 sequence (P30542 whole entry)
# Adenosine receptor A2a, sequence (P29274 whole entry): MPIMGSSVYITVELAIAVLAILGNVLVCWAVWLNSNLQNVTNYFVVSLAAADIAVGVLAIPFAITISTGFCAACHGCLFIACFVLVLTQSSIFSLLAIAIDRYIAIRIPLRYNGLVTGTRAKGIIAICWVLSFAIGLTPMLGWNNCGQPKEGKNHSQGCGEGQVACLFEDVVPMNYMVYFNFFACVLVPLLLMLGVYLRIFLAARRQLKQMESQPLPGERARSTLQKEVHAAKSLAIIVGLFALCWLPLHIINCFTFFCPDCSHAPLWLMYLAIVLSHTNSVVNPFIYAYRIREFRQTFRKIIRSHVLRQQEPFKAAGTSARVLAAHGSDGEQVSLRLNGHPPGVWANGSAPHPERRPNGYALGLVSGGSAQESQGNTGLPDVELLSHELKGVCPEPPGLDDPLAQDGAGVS
# Adenosine receptors; A2a & A3 (Homo sapiens), sequence (P29274 whole entry, looked up, one chain of several): as the sequence (P29274 whole entry) above
Structure (SMILES),inhibition [1],Ki [2] [nM],Ki [3] [nM],IC50 ([4]; cho) [nM],Ratio Ki [5],Ratio Ki [6],Ki [7] [nM],IC50 [4] [nM],inhibition [8] [%]
Cn1cc2c(nc(NC(=O)Nc3ccncc3)n3nc(-c4ccco4)nc23)n1 [listing 1 of 3 here],12% and 20%,,,,,,,,
Cn1cc2c(nc(NC(=O)Nc3cc[n+](C)cc3)n3nc(-c4ccco4)nc23)n1,6%,282,> 1000,,> 36,10,28,> 1000,20
Cn1cc2c(nc(NC(=O)Nc3ccccn3)n3nc(-c4ccco4)nc23)n1 [listing 1 of 3 here],,180,265,,,,0.5,> 1000,
Cn1cc2c(nc(NC(=O)Nc3ccc4ccccc4n3)n3nc(-c4ccco4)nc23)n1,17%,810,> 1000,,> 9,7.3,110,> 1000,12
Cn1cc2c(nc(NC(=O)Nc3ccccn3)n3nc(-c4ccco4)nc23)n1 [listing 2 of 3 here],20% and 16%,,,,530 and 600,360 and 400,,,
Cn1cc2c(nc(NC(=O)Nc3cccnc3)n3nc(-c4ccco4)nc23)n1 [listing 1 of 3 here],18% and 24%,,,,445 and 522,281 and 284,,,
Cn1cc2c(nc(NC(=O)Nc3ccco3)n3nc(-c4ccco4)nc23)n1,8%,350,> 1000,,> 62.5,22,16,> 1000,25
Cc1ccc(NC(=O)Nc2nc3nn(C)cc3c3nc(-c4ccco4)nn23)s1,20%,920,> 1000,,> 100,92,10,> 1000,10
Cn1cc2c(nc(NC(=O)Nc3cccnc3)n3nc(-c4ccco4)nc23)n1 [listing 3 of 3 here],,155,245,,,,0.55,> 1000,
Cc1sccc1NC(=O)Nc1nc2nn(C)cc2c2nc(-c3ccco3)nn12,31%,410,> 1000,,> 286,117,3.5,> 1000,24
Cn1cc2c(nc(NC(=O)Nc3ccoc3)n3nc(-c4ccco4)nc23)n1,4%,400,> 1000,,> 90,36,11,> 1000,20
Cn1cc2c(nc(NC(=O)Nc3cc[n+]([O-])cc3)n3nc(-c4ccco4)nc23)n1,12%,153,> 1000,,> 47,7.3,21,> 1000,35

# The remaining lines, values ahead:
inhibition [1],Ki [2] [nM],Ki [3] [nM],IC50 ([4]; cho) [nM],Ratio Ki [5],Ratio Ki [6],Ki [7] [nM],IC50 [4] [nM],inhibition [8] [%],Structure (SMILES)
,65,260,> 1000,,,,,,Cn1cc2c(nc(NC(=O)Nc3ccncc3)n3nc(-c4ccco4)nc23)n1 [listing 2 of 3 here]
,64,400,,307,49,1.3,280,,Cn1cc2c(nc(NC(=O)Nc3cccc[n+]3C)n3nc(-c4ccco4)nc23)n1
,42,330,,62,8,5.3,244,,Cn1cc2c(nc(NC(=O)Nc3ccc[n+](C)c3)n3nc(-c4ccco4)nc23)n1
,75,550,,55,7.5,10,260,,Cn1cc2c(nc(NC(=O)Nc3ccc[n+]([O-])c3)n3nc(-c4ccco4)nc23)n1
,125,230,> 1000,,,0.44,,,Cn1cc2c(nc(NC(=O)Nc3cccnc3)n3nc(-c4ccco4)nc23)n1 [listing 2 of 3 here]
,140,210,> 1000,,,0.35,,,Cn1cc2c(nc(NC(=O)Nc3ccccn3)n3nc(-c4ccco4)nc23)n1 [listing 3 of 3 here]
,60,> 1000,,> 83,5,12,250,22,Cn1cc2c(nc(NC(=O)Nc3cc4ccccc4o3)n3nc(-c4ccco4)nc23)n1
,110,800,,228,31,3.5,320,,Cn1cc2c(nc(NC(=O)Nc3cccc[n+]3[O-])n3nc(-c4ccco4)nc23)n1
,110,355,,,,,> 1000,,Cn1cc2c(nc(NC(=O)Nc3ccncc3)n3nc(-c4ccco4)nc23)n1 [listing 3 of 3 here]
